Source: ChEMBL document CHEMBL1150680, “Anti-inflammatory constituents and new pterocarpanoid of Crotalaria pallida” (J Nat Prod, 2003)

Columns and labels:
[1] = Antiinflammatory activity in fMLP/cytochalasin B stimulated rat neutrophils assessed as inhibition of beta-glucuronidase release at 10 uM preincubated for 10 mins measured 45 mins after fMLP/cytochalasin B challenge relative to control; type: functional, Neutrophil; design: Activity: scale not given: the % may be the effect or the level left
Summary of the method: (§1)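 Rat blood neutrophils were isolated in EDTA by dextran sedimentation, Ficoll-Hypaque and hypotonic lysis, then suspended in HBSS at 1 × 10⁷ cells/mL. Preincubated 10 min at 37 °C with drug or DMSO (final ≤0.5%), then challenged with fMLP (1 μM)/cytochalasin B (5 μg/mL). After 45 min, supernatant lysozyme and β-glucuronidase were expressed as percent of the Triton X-100 total content.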

[2] = Antiinflammatory activity in fMLP/cytochalasin B stimulated rat neutrophils assessed as inhibition of beta-glucuronidase release at 30 uM preincubated for 10 mins measured 45 mins after fMLP/cytochalasin B challenge relative to control; type: functional; conditions: Neutrophil, read-out: INH; summary of the method: as §1
[3] = Antiinflammatory activity in fMLP/cytochalasin B stimulated rat neutrophils assessed as beta-glucuronidase release at 10 uM preincubated for 10 mins measured 45 mins after fMLP/cytochalasin B challenge relative to control; type: functional, Neutrophil; summary of the method: as §1
[4] = Antiinflammatory activity in fMLP/cytochalasin B stimulated rat neutrophils assessed as beta-glucuronidase release at 30 uM preincubated for 10 mins measured 45 mins after fMLP/cytochalasin B challenge relative to control; type: functional, Neutrophil; summary of the method: as §1
[5] = Antiinflammatory activity in fMLP/cytochalasin B stimulated rat neutrophils assessed as lysozyme release at 10 uM preincubated for 10 mins measured 45 mins after fMLP/cytochalasin B challenge relative to control; type: functional, Neutrophil; summary of the method: as §1
[6] = Antiinflammatory activity in fMLP/cytochalasin B stimulated rat neutrophils assessed as lysozyme release at 30 uM preincubated for 10 mins measured 45 mins after fMLP/cytochalasin B challenge relative to control; type: functional, Neutrophil; summary of the method: as §1
[7] = Antiinflammatory activity in fMLP/cytochalasin B stimulated rat neutrophils assessed as inhibition of lysozyme release at 10 uM preincubated for 10 mins measured 45 mins after fMLP/cytochalasin B challenge relative to control; type: functional; conditions: Neutrophil; summary of the method: as §1
[8] = Antiinflammatory activity in fMLP/cytochalasin B stimulated rat neutrophils assessed as inhibition of lysozyme release at 30 uM preincubated for 10 mins measured 45 mins after fMLP/cytochalasin B challenge relative to control; type: functional; conditions: Neutrophil; summary of the method: as §1
[9] = tested on: RAW264.7; assay: Antiinflammatory activity in LPS-stimulated mouse RAW264.7 cells assessed as inhibition of nitric oxide production at 3 uM pretreated 1 hr before LPS challenge relative to control; type: functional
Summary of the method: (§2)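 RAW 264.7 mouse macrophage-like cells in DMEM with 10% FCS, plated at 2 × 10⁵ cells/well and adhered overnight. Pretreated with test drug or DMSO (final ≤0.5%) for 1 h at 37 °C, then stimulated with LPS (E. coli 0111:B4, 1 μg/mL) for 24 h. Nitrite in the medium was measured by Griess reaction (A550) against a NaNO₂ standard curve. Mean ± SEM, n = 3.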

[10] = tested on: RAW264.7; assay: Antiinflammatory activity in LPS-stimulated mouse RAW264.7 cells assessed as inhibition of nitric oxide production at 10 uM pretreated 1 hr before LPS challenge relative to control; type: functional; summary of the method: as §2
[11] = tested on: RAW264.7; assay: Antiinflammatory activity in LPS-stimulated mouse RAW264.7 cells assessed as inhibition of nitric oxide production at 30 uM pretreated 1 hr before LPS challenge relative to control; type: functional; summary of the method: as §2
[12] = tested on: RAW264.7; assay: Antiinflammatory activity in LPS-stimulated mouse RAW264.7 cells assessed as inhibition of nitric oxide production pretreated 1 hr before LPS challenge; type: functional, cell-based; summary of the method: as §2
[13] = tested on: N9; assay: Antiinflammatory activity in LPS-stimulated mouse N9 cells assessed as inhibition of nitric oxide production at 1 uM pretreated 1 hr before LPS challenge relative to control; type: functional
Summary of the method: (§3)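 N9 murine microglial line in Iscove's modified DMEM with 5% heat-inactivated FCS, 8 × 10⁴ cells/well. Pretreated for 1 h at 37 °C with drug or DMSO (final ≤0.5%), then stimulated with LPS (10 ng/mL) plus IFN-γ (10 unit/mL) for 24 h. Medium nitrite was read by Griess reaction at 550 nm with a NaNO₂ standard. Mean ± SEM, n = 3.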

[14] = tested on: N9; assay: Antiinflammatory activity in LPS/IFN-gamma-stimulated mouse N9 cells assessed as inhibition of nitric oxide production at 3 uM pretreated 1 hr before LPS/IFNgamma challenge relative to control; type: functional; summary of the method: as §3
[15] = tested on: N9; assay: Toxicity in LPS/IFN-gamma-stimulated mouse N9 cells assessed as LDH release at 30 uM; type: cell-based; conditions: n9, 30 µM
Summary of the method: (§4)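 Cytotoxicity in LPS-stimulated RAW 264.7 or LPS/IFN-γ-stimulated N9 cultures, assessed by LDH release assay and trypan blue exclusion.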

[16] = tested on: RAW264.7; assay: Toxicity in LPS-stimulated mouse RAW264.7 cells assessed as LDH release at 30 uM; type: cell-based; conditions: raw264.7, 30 µM; summary of the method: as §4
[17] = tested on: N9; assay: Antiinflammatory activity in LPS/IFN-gamma-stimulated mouse N9 cells assessed as inhibition of nitric oxide production pretreated 1 hr before LPS/IFNgamma challenge
[18] = tested on: N9; assay: Antiinflammatory activity in LPS/IFN-gamma-stimulated mouse N9 cells assessed as inhibition of nitric oxide production at 10 uM pretreated 1 hr before LPS/IFNgamma challenge relative to control
[19] = Antiinflammatory activity in fMLP/cytochalasin B stimulated rat neutrophils assessed as inhibition of beta-glucuronidase release preincubated for 10 mins measured 45 mins after fMLP/cytochalasin B challenge; type: functional, cell-based; conditions: Neutrophil; summary of the method: as §1
[20] = Antiinflammatory activity in fMLP/cytochalasin B stimulated rat neutrophils assessed as inhibition of beta-glucuronidase release at 1 ug/ml preincubated for 10 mins measured 45 mins after fMLP/cytochalasin B challenge relative to control; type: functional, Neutrophil; design: scale not given: the % may be the effect or the level left; conditions: in the assay text read “1 uM” for “1 ug/ml”; summary of the method: as §1
[21] = Antiinflammatory activity in fMLP/cytochalasin B stimulated rat neutrophils assessed as beta-glucuronidase release at 1 ug/ml preincubated for 10 mins measured 45 mins after fMLP/cytochalasin B challenge relative to control; type: functional, Neutrophil; conditions: in the assay text read “1 uM” for “1 ug/ml”; summary of the method: as §1
[22] = Antiinflammatory activity in fMLP/cytochalasin B stimulated rat neutrophils assessed as beta-glucuronidase release at 3 ug/ml preincubated for 10 mins measured 45 mins after fMLP/cytochalasin B challenge relative to control; type: functional, Neutrophil; conditions: in the assay text read “3 uM” for “3 ug/ml”; summary of the method: as §1
[23] = Antiinflammatory activity in fMLP/cytochalasin B stimulated rat neutrophils assessed as lysozyme release at 1 ug/ml preincubated for 10 mins measured 45 mins after fMLP/cytochalasin B challenge relative to control; type: functional, Neutrophil; conditions: in the assay text read “1 uM” for “1 ug/ml”; summary of the method: as §1
[24] = Antiinflammatory activity in fMLP/cytochalasin B stimulated rat neutrophils assessed as lysozyme release at 3 ug/ml preincubated for 10 mins measured 45 mins after fMLP/cytochalasin B challenge relative to control; type: functional, Neutrophil; conditions: in the assay text read “3 uM” for “3 ug/ml”; summary of the method: as §1
[25] = Antiinflammatory activity in fMLP/cytochalasin B stimulated rat neutrophils assessed as inhibition of lysozyme release at 3 ug/ml preincubated for 10 mins measured 45 mins after fMLP/cytochalasin B challenge relative to control; type: functional; conditions: Neutrophil; summary of the method: as §1
[26] = Antiinflammatory activity in fMLP/cytochalasin B stimulated rat neutrophils assessed as inhibition of lysozyme release preincubated for 10 mins measured 45 mins after fMLP/cytochalasin B challenge; type: functional, cell-based; conditions: Neutrophil; summary of the method: as §1
[27] = Antiinflammatory activity in fMLP/cytochalasin B stimulated rat neutrophils assessed as inhibition of beta-glucuronidase release at 3 uM preincubated for 10 mins measured 45 mins after fMLP/cytochalasin B challenge relative to control; design: scale not given: the % may be the effect or the level left

IC50 [12] [µM] | IC50 [17] [µM] | IC50 [19] [µM] | SMILES | Activity [3] [%] | Activity [5] [%] | inhibition at 10 µM [7] [%] | inhibition at 3 µM [9] [%] | inhibition at 10 µM [10] [%] | inhibition at 30 µM [11] [%] | inhibition at 3 µM [14] [%] | Activity [15] | Activity [16] | inhibition at 10 µM [18] [%] | other results
19 | 9.4 |  | CC(=O)c1cc2c3c(ccc2o1)[C@@H]1COc2cc(O)ccc2[C@@H]1O3 [CROTAFURAN B] | 37.7 | 58.9 | -7.8 | 3.2 | 25.6 | 64.4 | 29 | Toxic | Toxic | 50.4 | inhibition at 10 µM ([1]; Rattus norvegicus, Neutrophil): -0.9%; inhibition at 30 µM [2]: 5.1%; Activity [4]: 35.3%; Activity [6]: 55.1%; inhibition at 30 µM [8]: -0.4%; inhibition at 1 µM [13]: 4.2%
2.3 | 3.6 |  | CC(=N)NCc1cccc(CN)c1 [1400W] |  |  |  |  |  |  |  |  |  |  | 
 |  | 12.2 | CN1CCN(CCCN2c3ccccc3Sc3ccc(C(F)(F)F)cc32)CC1 [TRIFLUOPERAZINE] |  |  |  |  |  |  |  |  |  |  | 
23 |  | 7.8 | C=C(C)c1cc2c3c(ccc2o1)[C@@H]1COc2cc(O)ccc2[C@@H]1O3 [CROTAFURAN A] | 16.5 | 23.6 | 56.2 | -5.1 | 20.6 | 59.5 | 15.4 | Toxic | Toxic | 45.6 | Activity [1]: 55.8%; Activity [20]: 6.9%; Activity [21]: 34.7%; Activity [22]: 24.8%; Activity [23]: 54.2%; Activity [24]: 46.9%; inhibition at 3 µg/mL [25]: 14%; IC50 [26]: 9.5 µM; Activity [27]: 33.4%
